Test system: MS2 coat protein
Experiment: apparent Kd, MS2 coat protein; higher = weaker binding; RNA-MaP array
Method in brief: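 Binding of fluorescently labeled MS2 coat protein, at 1.5 nM to 3 μM and room temperature, was measured with or without input ligand on designed RNAs transcribed on an Illumina sequencing chip from sequenced DNA templates. Apparent Kd was defined as the median of per-cluster binding-curve fits. No design measured on fewer than 10 clusters was kept.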

[1] = designed as: OFF switch for flavin mononucleotide, no ligand
[2] = ligand present: flavin mononucleotide, designed as: OFF switch for flavin mononucleotide
[3] = designed as: ON switch for flavin mononucleotide, no ligand
[4] = ligand present: flavin mononucleotide, designed as: ON switch for flavin mononucleotide
[5] = designed as: ON switch for theophylline, no ligand
[6] = ligand present: theophylline, designed as: ON switch for theophylline
[7] = designed as: ON switch for tryptophan, no ligand
[8] = ligand present: tryptophan, designed as: ON switch for tryptophan
[9] = designed as: OFF switch for tryptophan, no ligand
[10] = ligand present: tryptophan, designed as: OFF switch for tryptophan

| Sequence | apparent Kd [1] | apparent Kd [2] | apparent Kd [3] | apparent Kd [4] | also measured |
| --- | --- | --- | --- | --- | --- |
| AUAAACCUAGGAUAUACCAGGACGAUUCAACAAGAAAACGAACAUGAGGAUCACCCAUGUAGAAGGAGGGAAAG | 20.5 nM | 25.3 nM | – | – | – |
| GCGGGAGCACAGAAGGCGGAACUAAAGCAAUUACCAAUAGUUAACAUGAGGAUCACCCAUGUGCCCGAGGAUAUGUCGAAAGUG | – | – | 53.2 nM | 10.6 nM | – |
| CACAUUCCUUAGAAGGCUACGAAUUUAGCGCGUAGAGGAUAUAAGGGAUACAUGAGGAUCACCCAUGUGAUAUAUCUUCUGAAA | 20.8 nM | 24.1 nM | – | – | – |
| AUUAACUCAGCAGGAUAUCUCAGCGGACGUUGCAGAGAAGGGCUAUGCCUAUGUAGGCAACUCACAUGAGGAUCACCCAUGUAA | – | – | 38.8 nM | 19.1 nM | – |
| GCGCGCGGUGGCGGUCAACAUGAGGAUCACCCAUGUGUGAACAGAAGGCGCGUAUGCUACCAUGGCGAGGAUAUGUUGGGUCAG | 5.95 nM | 5.99 nM | – | – | – |
| GAAUAGGAUCAGAAGGAGCUCCAACGGUGACAUGAGGAUCACCCAUGUACUAAACUACAGAAAAGCUAGGAUAUGAAUAAUAGG | – | – | 27.7 nM | 25.4 nM | – |
| GGACUAUCAGGAUAUACAUGAGGAUCACCCAUGUACUUUAGGUAAUGGGACUACACCGGUAGAAGGGAUUAAAG | 116 nM | 84.8 nM | – | – | – |
| AGACAUGAGGAUCACCCAUGUCUCGGGAUGCGUAGCUUGCACAGAAGGCAUGACCGCAACGGUGAUGAGGAUAUGUCGUACCAA | – | – | 25.9 nM | 8.87 nM | – |
| AGUUGACCAAGAGGAUAUGCCCUGUCUUUAUGUACAUGCAGAACAUGAGGAUCACCCAUGUGACGGCAGAAGGCUUAGCCGGUG | 6.77 nM | 7.12 nM | – | – | – |
| CCAUAAGACGAGAAGGGCUGCCAACUAGGUAGAGCAGGAUAUCGUCUUACUCGUCAUGGCAAAACAUGAGGAUCACCCAUGUAU | 8.16 nM | 7.82 nM | – | – | – |
| GGCCCACAUGAGGAUCACCCAUGUGUGGAUACCAGCCUCAUUUAGGGCCCUUGGCAGCCAGAUAGUAACAAGUCCGAAACACAGA | – | – | – | – | apparent Kd [5]: 93.3 nM; apparent Kd [6]: 94.1 nM |
| CGGUGUGCAGAGGAUAUCGGCGUUUUCUCACAUCGAGAAGGCUGCACAUGAGGAUCACCCAUGUAUCUUUAGGA | 58.6 nM | 189 nM | – | – | – |
| UAUUUGGCGCUAGGAUAUAAAGGAACUAUUUAAUUAGAAGGAGCACGGGAACCUGAGGUACAUGAGGAUCACCCAUGUCUGAUA | – | – | 17.6 nM | 19.1 nM | – |
| GCAUUAUUAUUAGAUACCAGUGUCGCAGGCGACAUGAGGAUCACCCAUGUAAAGUUACUCCACCCUUGGCAGCUAGUUCGACUAC | – | – | – | – | apparent Kd [5]: 103 nM; apparent Kd [6]: 26.3 nM |
| ACUAAUCAGCAACAUGAGGAUCACCCAUGUGGGCCGUCCGGCAGAAGGCCUACGCACUUAGACUAGGAGGAUAUGCAAGCAACU | 15.7 nM | 18.4 nM | – | – | – |
| UAACGUACAAAAGGAUAUGCCAAUAGAAAGAUCUUACAAUAAACACAUGAGGAUCACCCAUGUAAGCAGAAGGUUUGGAAACAA | 12.4 nM | 10.2 nM | – | – | – |
| UGGGAACAUGAGGAUCACCCAUGUGAGGAUAUCCACCGAUUUCACACGAUAGGCACAAGGAGAAGGCACACCUA | 33.9 nM | 36.2 nM | – | – | – |
| CCUCAAAGACAGAAGGAAGGUCCGCUACUAGCAGUAACAACAUGAGGAUCACCCAUGUCAAUACCUUAGGAUAUGUAAGAACGC | – | – | 71.2 nM | 16.5 nM | – |
| CCCGACGAGCCUGAGAUUAAGUAAGCGGAUACCAGAGAUAGGUAGCUCCCUUGGCAGCCGUGGACAUGAGGAUCACCCAUGUCAC | – | – | – | – | apparent Kd (designed as: OFF switch for theophylline, no ligand): 11.1 nM; apparent Kd (ligand present: theophylline, designed as: OFF switch for theophylline): 11.2 nM |
| GCGACUUUUACCGAGGAUAUGUCGUGACACACAUGAGGAUCACCCAUGUUUCUAAGUCCUGGAAUACAGAAGGCGGUAUUAAUACA | – | – | 7.53 nM | 5.42 nM | – |
| AGGGACAUGAGGAUCACCCAUGUUGAAACUCGAGGACCGGUACGGCCGCCACUCGUAUAAUCGAUGUCCAUUUGGGAUUCCGGCU | – | – | – | – | apparent Kd [7]: 25.3 nM; apparent Kd [8]: 24.2 nM |
| UUUAGGUCAGAGAAGGGCCAUUCUACAUACUCGGCAGGAUAUCUAUUACCUGACAUGAGGAUCACCCAUGUGGUGAACCGACCA | – | – | 199 nM | 311 nM | – |
| ACUCGGGGUUGAGGAUAUUCGACUCGAUCUCCACAUGAGGAUCACCCAUGUCAGGACUGACCGGUGAAGAAGGCAACCGUACAU | – | – | 16.2 nM | 5.67 nM | – |
| AAACAUGAGGAUCACCCAUGUCGUCCAAUGUAGGCCUAUUGCGAGGAUAUCAUGUCCCAACUACGUGAGAAGGCGCGACUACCA | 15.2 nM | 12.5 nM | – | – | – |
| GUAACACUGUCAUCGCCGACAUGAGGAUCACCCAUGUGUAAGAGAAGGACCGAGACCGGGAAAUGGUAGGAUAUCUGUGGGUAG | 45.1 nM | 84.5 nM | – | – | – |
| UACUUGAAGUUGCAGGAUAUUUAGGAUCUAACAUGAGGAUCACCCAUGUUAUAUGAGAGACGUAUAAAGAAGGGCAGCGUGAUAGA | – | – | 9.4 nM | 5.9 nM | – |
| UCAUGGUCUGGAGAGAGAAUUACAUGAGGAUCACCCAUGUGCAGAAGGAGUUAUCGCACAACAAACUAGGAUAUGCCAAGAAUU | – | – | 98.1 nM | 152 nM | – |

| Sequence | apparent Kd [1] | apparent Kd [2] | apparent Kd [3] | apparent Kd [4] | also measured |
| --- | --- | --- | --- | --- | --- |
| ACUGUCUUUGAUGAUAUGUAUGGGUCAUUGCGAGGACCGGUACGGCCGCCACUCGGUCCGCCACAUGAGGAUCACCCAUGUCUAU | – | – | – | – | apparent Kd [9]: 94.5 nM; apparent Kd [10]: 195 nM |
| CUUUAUACAUGAGGAUAUUGGAAAACCGGCGUACAAGAAGGCAUGACAUGAGGAUCACCCAUGUAAAGAUAAAGACAAAGCUAA | – | – | 22.7 nM | 10.3 nM | – |
| CUGGGCCAAUAGAAGGGCGGGAGCGCAGGUGAUCAAACCUAUUACAUGAGGAUCACCCAUGUAACGCAGGAUAUAUCGGUUUUA | 25.4 nM | 48 nM | – | – | – |
| CAUAAACCCUAGAAGGGCGCAUUAUGUAGAUUCGCAGGAUAUAGGAACGGGAUCGUGUAUACAACAUGAGGAUCACCCAUGUCA | – | – | 15.4 nM | 14.4 nM | – |
| GAAACAUUAGAAGGAUAUGAUACGAACACCGGGUACAUGAGGAUCACCCAUGUUCAGAAAUAAUAUCAGAAGGUCAGCAACAAA | – | – | 985 nM | 418 nM | – |
| GUCAACGAAGGAUAUACAGGGAUACCCGUCGAGUACGGAGCACAUGAGGAUCACCCAUGUAGAAGGUCGGUGUG | 52 nM | 142 nM | – | – | – |
| UAAAGAGAAGGAUAUACAGGAAGAAAAGCCUCACAAUCGUAACAUGAGGAUCACCCAUGUAGAAGGACUAACAA | 38.7 nM | 29.5 nM | – | – | – |
| UGUCCGUGAUCGGCCGCCACUCAACAAACCUGUGGAAACUGACAUGAGGAUCACCCAUGUUCUUGGAGGACCGGGAUUGCUUCGA | – | – | – | – | apparent Kd [7]: 14.6 nM; apparent Kd [8]: 17.3 nM |
| GACAAUAAUUCAACAAUCAAAAUAGUGGGACGAGGACCGGUACGGCCGCCACUCGCUGAAGCACAUGAGGAUCACCCAUGUCUAA | – | – | – | – | apparent Kd [9]: 17.2 nM; apparent Kd [10]: 17.8 nM |
| GUUAUAAUUACCAAGGAUAUCACAAGGCUUACAUGAGGAUCACCCAUGUUAAUACUCACAGACCGUGAGAAGGUGGCAAGAUCGAU | – | – | 21.4 nM | 16 nM | – |
| CCUAACUGAGGAUAUGACAACUGGCACAUGAGGAUCACCCAUGUAGACUCAUUCGAGUUAUCAGAAGGCAGAAUAU | 10.7 nM | 18.8 nM | – | – | – |
| GUGAUCAUCCGAGGAUAUUUUUCAUAGGCAUAAGGGGACAUGAGGAUCACCCAUGUAAACACCAUAAAGAAGGCGGGGCAGACC | 20 nM | 15.3 nM | – | – | – |
| GCAACCCUGCAGAAGGGCGGGUGUACAUGAGGAUCACCCAUGUUAUCAGCAAAGUAGCUGGAUACGCAGGAUAUGCAGUCGAGU | – | – | 164 nM | 29.6 nM | – |
| AACAUGAGGAUCACCCAUGUUCUGCAAUAAAGUGUAUCAUAUAAGGAUAUCAGACUAAUACGAACUGAGAAGGUAUUCCUACAC | – | – | 5.3 nM | 4.39 nM | – |
| CAGCCGGCCUAGAAGGUCGAAAUCCAAAUCGUCGAAGGAUAUAGGUCCAGAAAACAAUUACAUGAGGAUCACCCAUGUAUCCUG | – | – | 21.5 nM | 14.2 nM | – |
| GGUCGUCUAGUUAGGAUAUCAUUAUUAGAUUAAAUUGAGAAGGAACAUGAGGAUCACCCAUGUCGACAACUAUC | 7.13 nM | 8.12 nM | – | – | – |
| CUGACGUAACAUGAGGAUCACCCAUGUUUGGCGCUAUAGCAACAGGAUAUUCCGCUCACGGAGCUGAAGAAGGGUUACAGUCAC | – | – | 14 nM | 8.37 nM | – |
| AGUCGUUAACGGCGCAACACAUGAGGAUCACCCAUGUGCUAUGAGGAUAUCCGGGUGUACAAGCCGGAGAAGGCAUCGUUCUUU | – | – | 10.6 nM | 9.55 nM | – |
| AUGUAACGUGAGAAGGUGUUGAAAUAAGUUCCAUAAAUCUUACAUGAGGAUCACCCAUGUUUAUACAAGGAUAUCAUUAAUUAU | – | – | 16.8 nM | 12.9 nM | – |
| GUCGCGUAGCAAGGAUAUGCAAAGAGGAAAACUGCAGAAGGUGCCAUUAAAGGACAUGAGGAUCACCCAUGUGCAUUAUCCACA | – | – | 53.4 nM | 30.9 nM | – |
| AAGAGCAGAGGAUAUACAUAGGCAUCAGUUGAAGCAGCUGAACAUGAGGAUCACCCAUGUAGAAGGCUGACAAA | 5.43 nM | 7.29 nM | – | – | – |
| CGAUUACUGCAGAAGGGAGGGCCACAAAACAUGAGGAUCACCCAUGUAGAACUGAACGGGACUCCUCAGGAUAUGCGCCGAGAU | – | – | 28.7 nM | 11.8 nM | – |
| GGGUAACCAGUUAGGAUAUUGAAUAGUUUGAUGUUCAAGAAGGAACAUGAGGAUCACCCAUGUAUGGGACUAGA | 139 nM | 174 nM | – | – | – |
| UCUAACAUGAGGAUCACCCAUGUGGGUUAUCGAGGACCGGUACGGCCGCCACUCGACCAGUAUAACUGGCUAGAACGUAUUUGAU | – | – | – | – | apparent Kd [7]: 34 nM; apparent Kd [8]: 26.6 nM |
| AUAAUCCCUGUUCAGAGACAUGAGGAUCACCCAUGUUUAACGAGAAGGUGAGUGCGACGGCGUCUCAAGGAUAUCGACGUGACC | 9.05 nM | 10.4 nM | – | – | – |
| GUCGAUUUUAAAUUGACAUGAGGAUCACCCAUGUCUUUAAUCAGAAGGCGGACAACAUUAUGUGCCGAGGAUAUGAUUGGAUCC | – | – | 14.2 nM | 11.3 nM | – |

Source: the EternaBench riboswitch data
